What all share (assay type): microsomes
Settings in all cases: Microsome

The species entered for assay [1] is Capra hircus. Briefly: Induction of magnesium independent calcium-transporting ATPase activity in goat spermatozoa microsomal membranes at 20 ug by spectrophotometry in presence of […] of calcium channel blocker thapsigargin. A digest of the protocol: (§1)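 The compound (20 µg) was added together with a fixed concentration of the blocker. Reactions were stopped with 7% ice-cold TCA and read spectrophotometrically. Ca2+-dependent activity (+Ca2+ minus −Ca2+) is given as percent stimulation or inhibition, averaged over four assays.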

The species named for assay [2] is Capra hircus. Briefly: Induction of magnesium independent calcium-transporting ATPase activity in goat spermatozoa microsomal membranes at 20 ug by spectrophotometry in presence of 1 mM of calcium channel blocker orthovanadate. The procedure, abridged: as §1
The species named for assay [3] is Capra hircus. Briefly: Induction of magnesium independent calcium-transporting ATPase activity in goat spermatozoa microsomal membranes at 20 ug by spectrophotometry in presence of 300 uM of calcium channel blocker verapamil. A digest of the protocol: as §1
Assay [4] is filed under the species Capra hircus. Nature of the assay: Induction of magnesium independent calcium-transporting ATPase activity in goat spermatozoa microsomal membranes at 70 nM by spectrophotometry. A digest of the protocol:
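Mg2+-independent Ca2+-ATPase in goat sperm microsomes (2 µg protein) was measured without blockers over varying compound concentrations. Incubation used 3 mM ATP in imidazole/sucrose buffer with EDTA and 2-mercaptoethanol, ±4 mM CaCl2, for 30 min at 37 °C, stopped with ice-cold 7% TCA and read spectrophotometrically. Activity is the difference between the +Ca2+ and −Ca2+ reactions.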

Among the data in ChEMBL document CHEMBL1629510, “Efficient synthesis of (6-deoxy-glycopyranosid-6-yl) sulfone derivatives and their effect on Ca2+-ATPase” (Eur J Med Chem, 2010) are Activity values, retold here.

As for `CO[C@H]1O[C@H](CS(=O)(=O)C[C@H]2O[C@H](OC)[C@H](O)[C@@H](O)[C@@H]2O)[C@@H](O)[C@H](O)[C@H]1O`, the Activity was -28% in assay [1], -24% in assay [2], -14% in assay [3] and 36% in assay [4].
The matching figures for `CO[C@H]1O[C@H](CS(=O)(=O)C[C@H]2O[C@H](OC)[C@H](O)[C@@H](O)[C@H]2O)[C@@H](O)[C@H](O)[C@H]1O`: -38%, -8%, -5% and 32%.
The matching figures for `CO[C@H]1O[C@H](CS(=O)(=O)C[C@H]2O[C@H](OC)[C@H](O)[C@@H](O)[C@H]2O)[C@@H](O)[C@H](O)[C@@H]1O`: -36%, -25%, -21% and 53%.
The matching figures for `CO[C@H]1O[C@H](CS(=O)(=O)C[C@H]2O[C@H](OC)[C@@H](O)[C@@H](O)[C@@H]2O)[C@@H](O)[C@H](O)[C@@H]1O`: -29%, -27%, -2% and 49%.
Take `CO[C@H]1O[C@H](CS(=O)(=O)C[C@H]2O[C@H](OC)[C@H](O)[C@@H](O)[C@@H]2O)[C@@H](O)[C@H](O)[C@@H]1O`: the Activity in assay [1] is -35%; in assay [2], 4%; in assay [3], -3%; in assay [4] it was 43%.
The matching figures for `CO[C@@H]1O[C@H](CS(=O)(=O)C[C@H]2O[C@@H](OC)[C@H](O)[C@H](O)[C@@H]2O)[C@@H](O)[C@@H](O)[C@H]1O`: -33%, -21%, -8% and 30%.
The matching figures for `CO[C@H]1O[C@H](CS(=O)(=O)C[C@H]2O[C@H](OC)[C@H](O)[C@H](O)[C@@H]2O)[C@@H](O)[C@H](O)[C@H]1O`: -31%, -17%, -9% and 30%.
The matching figures for `CO[C@H]1O[C@H](CS(=O)(=O)C[C@H]2O[C@@H](OC)[C@H](O)[C@H](O)[C@@H]2O)[C@@H](O)[C@H](O)[C@@H]1O`: -27%, -19%, -5% and 45%.
